Bioassay records as filed in PubChem.
ABCG2 inh = inhibitors of human ABCG2 transporter, ABCB1 counter-screen | Q9UNQ0 | IgMXP3 cells, JC-1 efflux, flow cytometry | inhibition, % at 6.6 µM | 190,000 compounds, 0.1% hits | AID 1325;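 active = inhibition above 80%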;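 also: 0% = DMSO and 100% = nicardipine control wells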
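Test system: IgMXP3 cells (ABCG2) mixed with DDAO far-red-labelled CCRF-Adr cells (ABCB1). Reagent: JC-1 transporter substrate. Compound dosing: single test compound dose, 6.6 µM final. Times: 10 min compound exposure, 25 °C. Detection: flow cytometry of retained JC-1 fluorescence. Read-out basis: efflux inhibition in percent versus controls. Controls: nicardipine and DMSO wells.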
MEKK3 PB1 HTS = modulators (inhibitors or enhancers) of MEK5 binding to human MEKK3 PB1 domain; bead-based flow cytometry, Alexa488-MEK5 binding to MEKK3; actives lie on both sides; 0 = blocked by unlabeled MEK5, 100 = vehicle; binding response (% of control), % at 10 µM; 290,000 compounds, 1.4% hits; AID 1529;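 active = binding response more than 3 SD above or below the average of its plate-row segment, actives on both sides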;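 also: Alexa488 bead fluorescence after subtracting the streptavidin-only scavenger bead signal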
ABCB1 block = blocks JC-1 efflux by human ABCB1 transporter; P08183; 190,000 compounds, 0.067% hits; inhibition, % at 6.6 µM; CCRF-Adr cells, flow cytometry; in the data active = inhibition above about 40%;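 also: 0% = vehicle and 100% = reference inhibitor; higher value means more JC-1 retained so stronger ABCB1 efflux block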
MEKK2 WT-MEK5 = raises or lowers MEK5 binding to wildtype human MEKK2 PB1 domain | bead flow cytometry, Alexa488-MEK5 binding to MEKK2 WT; actives lie on both sides | binding response (% of control), % at 10 µM | 290,000 compounds, 1.1% hits | AID 1531; in the data active = binding response below about 67% or above about 130%
MEKK2 mut-MEK5 = signal of MEK5 binding to mutant human MEKK2 PB1 domain | bead flow cytometry, Alexa488-MEK5 binding to MEKK2 mutant | percent response, % at 10 µM | 290,000 compounds, 0.35% hits; in the data active = percent response above about 24%, passing the limit was not always enough
WT yeast gro inh = growth inhibition of WT yeast, mitochondrial fusion screen | mitochondrial fusion phenotypic screen, WT strain | inhibition, % at 10 µM | 190,000 compounds, 2.1% hits | AID 1362; in the data active = inhibition above about 58%; tested in S. cerevisiae
Active calls of the source: *; / = no result given. Only some compounds are listed: those with a hit (about 3.5% of all), similar ones and a draw of the others.

SMILES | ABCG2 inh | MEKK3 PB1 HTS | ABCB1 block | MEKK2 WT-MEK5 | MEKK2 mut-MEK5 | WT yeast gro inh
Oc1ccccc1-c1nc(/C=C/c2ccccc2)nn1-c1ccccc1 | 14 | 106 | 1 | 112 | 1 | 64*
Cc1ccccc1-c1nc(CN2CCC(C(=O)NCCCN3CCCC3)CC2)c(C)o1 | 2 | 102 | 1 | 198* | 51* | 4
CC(C)c1ccc(OCc2nc(-c3ccccn3)no2)c(Br)c1 | 6 | 99 | 1 | 101 | 1 | 79*
Cc1ccc(C(OCC(O)CNCc2ccc(F)cc2)c2ccccc2)cc1 (configuration not stated) | / | 102 | / | 130 | 10 | /
Cn1cnc2cc(NC(=O)COc3ccccc3)ccc21 | / | 99 | / | 96 | -5 | /
COc1cc([N+](=O)[O-])cc2cc(C(=O)N3CCCC3)c(=O)oc12 | 1 | 99 | 1 | 94 | -5 | 2
Cc1ccc(CN2CC34C=CC(O3)C(C(=O)NCc3ccc5c(c3)OCO5)C4C2=O)cc1 (configuration not stated) | 0 | 128* | -1 | 125 | 8 | -5
Cc1ccc(CN2CCN(C3CCCC3)C(CCO)C2)s1 (configuration not stated) | 6 | 104 | 1 | 99 | -1 | 16
Nc1nc(Nc2cccc(F)c2)nc(NCc2ccco2)c1[N+](=O)[O-] | / | 92 | / | 94 | -16 | /
COc1ccc(OCc2nc3ccccc3n2C(C)C)cc1 | 2 | 83 | 1 | 94 | -7 | -6
CCC(C)c1ccc(NC(=O)CN(C)CC(=O)Nc2cccc(OC)c2)cc1 (configuration not stated) | -1 | 101 | 1 | -6.0* | -6 | 22
C/C(=N\NC(N)=S)C1C2C3CC4C5CC(C42)C1C53 (configuration not stated) | 11 | 74 | 0 | 71 | -15 | 66*
C#CCn1c(CCNC(=O)c2ccco2)nc2ccccc21 | / | 102 | / | 102 | -4 | /
Cc1ccc(C)c(C(=O)COC(=O)c2cc([N+](=O)[O-])ccc2NCCO)c1 | 9 | 96 | 1 | 96 | -3 | 60*
COc1ccc(N2CCN(C(=O)Cn3c(=O)[nH]c4ccccc4c3=O)CC2)cc1 | 1 | 101 | 0 | 98 | -2 | 7
O=c1c2c(nc(NCCO)n1CC1CCCCC1)-c1ccccc1CC21CCCC1 | 0 | 89 | 0 | 88 | -3 | 69*
O/C(=C\Sc1nnc(Cc2ccccc2)o1)c1ccc(F)cc1 | 0 | 77 | 0 | 77 | -16 | 10
NC1=NC(c2cccc(Cl)c2)N(CCc2ccc(F)cc2)C(N)=N1 (configuration not stated) | / | 102 | / | 112 | 9 | /
Cc1nnc(SCC(=O)N2CCc3ccccc32)s1 | 5 | 102 | 43* | 102 | 5 | 5
Cc1cccc(-n2c(-c3csc4ccccc34)n[nH]c2=S)c1 | -5 | 98 | -1 | 96 | -2 | 64*
Cn1cc(CN2CCCC(CO)(Cc3cccc(Cl)c3)C2)cn1 (configuration not stated) | 3 | 103 | 0 | 112 | 7 | 26
N/C(=N\OC(=O)c1cc(-c2ccccc2)nc2ccccc12)c1ccccn1 | 4 | 103 | 1 | 97 | 2 | 66*
COc1nc(C)nc(Cl)c1NC1=NCCN1 | / | 109 | / | 110 | 6 | /
CCOc1ccc(S(=O)(=O)N2CCN(CC(O)COc3cccc([N+](=O)[O-])c3)CC2)cc1 (configuration not stated) | / | 94 | / | 94 | -9 | /
COCCCn1c(SCCc2ccccc2)nc2cc(OC)c(OC)cc2c1=N | 2 | 95 | 1 | 131 | -32 | 37
O=c1c2ccccc2c(-c2ccccc2)nn1Cc1c(Cl)cccc1Cl | 11 | 104 | 2 | 95 | 2 | 61*
COc1ccc(OC)c(NC(=O)c2cccc(C)c2[N+](=O)[O-])c1 | 5 | 101 | -1 | 96 | -4 | 2
Cc1cc(C)n(C(=O)CNC(=O)/C=C/c2ccccc2)n1 | 2 | 94 | 0 | 84 | -15 | -19
